Measured values gathered from unrelated publications.
Protocols differ between the studies behind these lines.
FLT3 autoinhibited: Receptor-type tyrosine-protein kinase FLT3, autoinhibited (FLT3, Homo sapiens, UniProt P36888)
FLT3 D835Y: Receptor-type tyrosine-protein kinase FLT3 (FLT3, Homo sapiens, UniProt P36888, D835Y)
FLT3: Receptor-type tyrosine-protein kinase FLT3 (FLT3, Homo sapiens, UniProt P36888)
FLT3 D835V/ITD: Receptor-type tyrosine-protein kinase FLT3 (FLT3, Homo sapiens, UniProt P36888, D835V/ITD)
FLT3 N841I: Receptor-type tyrosine-protein kinase FLT3 (FLT3, Homo sapiens, UniProt P36888, N841I)
FLT3 K663Q: Receptor-type tyrosine-protein kinase FLT3 (FLT3, Homo sapiens, UniProt P36888, K663Q)
FLT3 D835V: Receptor-type tyrosine-protein kinase FLT3 (FLT3, Homo sapiens, UniProt P36888, D835V)
FLT3 D835H: Receptor-type tyrosine-protein kinase FLT3 (FLT3, Homo sapiens, UniProt P36888, D835H)
FLT3 R834Q: Receptor-type tyrosine-protein kinase FLT3 (FLT3, Homo sapiens, UniProt P36888, R834Q)

| Compound | target | read-out | method | concentration | remaining binding |
| --- | --- | --- | --- | --- | --- |
| CCC(=N\O)/C(C)=C/c1ccc(F)cc1 | FLT3 autoinhibited | cell-free assay | competition with immobilised ligand | 1 µM | 86% |
| CN1CCN(c2ccc(Nc3nccc(-c4cccc([N+](=O)[O-])c4)n3)cc2C(F)(F)F)CC1 | FLT3 D835Y | binding | – | 10 µM | 0% |
| CC1CCCN1c1nccc(-c2cnn3ncccc23)n1 (centres unmarked) | FLT3 | binding | – | 1 µM | 100% |
| Cc1noc([C@H]2C[C@@H](c3ccc(C(F)(F)F)cc3)CN(C(=O)N3CCS(=O)(=O)C3)C2)n1 | FLT3 autoinhibited | cell-free assay | competition with immobilised ligand | 1 µM | 100% |
| O=C(NC1CCC1)c1ccc2nc(-c3cccc(NS(=O)(=O)NCCN4CCCCC4)c3)cn2c1 | FLT3 D835V/ITD | cell-free assay | competition with immobilised ligand | 10 µM | 37% |
| C[C@@H](c1ccc(-n2cnc3c(N)ncnc32)cc1)N1CCc2nn(C)c(Cc3ccccc3)c2C1=O | FLT3 autoinhibited | binding | competition with immobilised ligand | 0.1 µM | 84% |
| CN1CCN(c2ccc(Nc3nccc(-c4ccccc4)n3)cc2C(F)(F)F)CC1 | FLT3 N841I | binding | – | 10 µM | 3.5% |
| Cc1cnn2ncc(-c3ccnc(N(C)C)n3)c2c1 | FLT3 K663Q | binding | – | 1 µM | 100% |
| O=C(Nc1c[nH]nc1C(=O)NC1CCNCC1)c1cc(F)cc(F)c1 | FLT3 autoinhibited | binding | competition with immobilised ligand | 1 µM | 85% |
| CN(C)C(=O)Cn1cc(-c2nc([C@@](C)(c3ccc(-c4cnc(N)nc4)cc3)C3CC3)no2)cn1 | FLT3 | cell-free assay | competition with immobilised ligand | 1 µM | 97% |
| Cc1cnc(Nc2ccc(C(=O)N3CCC(N4CCCC4)CC3)cc2)nc1-c1cc2ccccc2s1 | FLT3 N841I | binding | competition with immobilised ligand | 1 µM | 0% |
| NS(=O)(=O)c1cc(NC(=O)C2(c3ccccc3Cl)CC2)ccc1Oc1cccc(Cl)c1 | Receptor-type tyrosine-protein kinase FLT3 (FLT3, Homo sapiens, UniProt P36888, F691L/ITD) | cell-free assay | competition with immobilised ligand | 1 µM | 100% |
| N[C@H]1CCN(c2nccc(-c3cnn4ncccc34)n2)C1 | FLT3 D835V | binding | – | 1 µM | 61% |
| C[C@@H]1CN(c2ccc3ncc(-c4ccc5[nH]nc(C6CC6)c5c4)n3n2)C[C@H](C)O1 | FLT3 | binding | competition with immobilised ligand | 0.5 µM | 3% |
| COc1cnc(Nc2cccc(S(N)(=O)=O)c2)nc1N1CCN(c2ccccc2)CC1 | FLT3 N841I | binding | competition with immobilised ligand | 1 µM | 21% |
| CN(c1nccc(-c2cnn3ncccc23)n1)C1CC1 | FLT3 D835Y | binding | – | 1 µM | 85% |
| Nc1ncc2c(n1)-c1c([nH]c3ccc(C#CC4CC4)cc13)CCCC2 | FLT3 D835V | binding | competition with immobilised ligand | 1 µM | 92% |
| F[C@@H]1CCN(c2nccc(-c3cnn4ncccc34)n2)C1 | FLT3 D835V | binding | – | 1 µM | 84% |

| Compound | target | read-out | method | concentration | remaining binding |
| --- | --- | --- | --- | --- | --- |
| O=C1NC(c2ccccn2)Sc2ccccc21 (centres unmarked) | FLT3 K663Q | cell-free assay | competition with immobilised ligand | 1 µM | 82% |
| C=CC(=O)N1CCC(C(=O)NCC(=O)N2CCN(c3nc(-c4cnc(N)nc4C(F)F)nc(N4CCOCC4)n3)CC2)CC1 | FLT3 D835Y | binding | competition with immobilised ligand | 1 µM | 99% |
| O=C(NCCCN1CCOCC1)c1ccc(Nc2ncc(Cl)c(-c3ccc(Cl)s3)n2)cc1 | Receptor-type tyrosine-protein kinase FLT3 (FLT3, Homo sapiens, UniProt P36888, ITD) | binding | competition with immobilised ligand | 1 µM | 0.75% |
| O=C(NCC1CCOCC1)c1n[nH]cc1NC(=O)c1c(F)cccc1F | FLT3 D835H | binding | competition with immobilised ligand | 1 µM | 98% |
| O=C(O)[C@H]1[C@H](Cn2nnc3ccccc3c2=O)CC[C@@H]1C(=O)c1ccc(OCCC2CCOCC2)cc1 | FLT3 R834Q | cell-free assay | competition with immobilised ligand | 1 µM | 96% |
| COc1cnc(Nc2cccc(S(N)(=O)=O)c2)nc1N1CCN(c2ccccc2)C(=O)C1 | FLT3 D835Y | binding | competition with immobilised ligand | 1 µM | 66% |
| COc1ccnn2ncc(-c3ccnc(N(C)C)n3)c12 | FLT3 K663Q | binding | – | 1 µM | 100% |
| COc1ncc2cc3ccccc3nc2c1C#N | FLT3 R834Q | cell-free assay | competition with immobilised ligand | 5 µM | 92% |
| CC(=O)N1CCC(c2ccc(C(=O)NC(=N)N)cc2C(F)(F)F)CC1 | FLT3 K663Q | cell-free assay | competition with immobilised ligand | 1 µM | 100% |
| CNC(=O)[C@@H]1CC[C@@H](n2c(-c3ccc4cnccc4c3)nc3ccc(C(=O)NCc4cccc(C(N)=O)c4)cc32)C1 | FLT3 | binding | competition with immobilised ligand | 1 µM | 100% |
| O=C(c1ccc(Nc2ncc(Cl)c(-c3ccc(Cl)s3)n2)cc1)N1CCC(N2CCCC2)CC1 | FLT3 D835V/ITD | binding | competition with immobilised ligand | 1 µM | 1.1% |
| C[C@H]1CCN(c2nccc(-c3cnn4ncccc34)n2)C1 | FLT3 | binding | – | 1 µM | 81% |
| c1cncc(-c2cccc(Nc3nccc(NC4CCCCC4)n3)c2)c1 | FLT3 N841I | binding | competition with immobilised ligand | 10 µM | 1.6% |
| O=C(NCCCN1CCOCC1)c1ccc(Nc2nccc(-c3cc4ccccc4s3)n2)cc1 | FLT3 D835V/ITD | binding | competition with immobilised ligand | 1 µM | 12% |
| CCN1CCN(Cc2ccc(C(=O)Nc3ccc(C)c(Oc4ccc5c(c4)CC(=O)N5)c3)cc2C(F)(F)F)CC1 | FLT3 N841I | binding | competition with immobilised ligand | 1 µM | 81% |
| CC(C)CC(=O)N1CCc2nc(-c3ccc(Br)cc3)nc(N(C)Cc3ccccc3)c2C1 | FLT3 K663Q | cell-free assay | competition with immobilised ligand | 0.1 µM | 100% |
| O=C(c1ccc(Nc2nccc(-c3cc4ccccc4s3)n2)cc1)N1CCC(N2CCCC2)CC1 | FLT3 D835H | binding | competition with immobilised ligand | 1 µM | 29% |
